SMILES strings stand for the structures. Activity calls are given as the source filed them. The rule behind the calls is not given here.

Test [1] addresses Tyrosine-protein kinase ABL2 (Homo sapiens) (UniProt P42684). Kind of test: Binding affinity to wild-type human ABL2 (A248 to G542 residues) expressed in bacterial expression system assessed as residual binding level at 1 uM by Kinomescan method relative to control. The procedure, abridged:
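KINOMEscan competition binding against 468 purified kinases/mutants, test compound at 1 µM; residual binding relative to control.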

Test [2] deals with Aurora kinase B (Homo sapiens) (UniProt Q96GD4). The test can be described thus: Binding affinity to wild-type human partial length AURKB (D25 to A303 residues) expressed in mammalian expression system assessed as residual binding level at 1 uM by Kinomescan method relative to control. The procedure, abridged: (§1)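 Single-concentration KINOMEscan (DiscoverX) binding screen at 1 μM against a panel of 468 purified kinases and mutants. The read-out is binding relative to control.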

Test [3] addresses Dual specificity tyrosine-phosphorylation-regulated kinase 1A (Homo sapiens) (UniProt Q13627). Kind of test: Binding affinity to wild-type human partial length DYRK1A (H129 to S509 residues) expressed in mammalian expression system assessed as residual binding level at 1 uM by Kinomescan method relative to control.
In test [4] the target is Ephrin type-A receptor 1 (Homo sapiens) (UniProt P21709). Kind of test: Binding affinity to wild-type human partial length EPHA1 (V588 to I913 residues) expressed in bacterial expression system assessed as residual binding level at 1 uM by Kinomescan method relative to control.
In test [5] the target is Receptor-type tyrosine-protein kinase FLT3 (Homo sapiens) (UniProt P36888). The test can be described thus: Binding affinity to wild-type human partial length autoinhibited FLT3 (H564 to Y969 residues) expressed in mammalian expression system assessed as residual binding level at 1 uM by Kinomescan method relative to control.
The target of test [6] is Beta-adrenergic receptor kinase 1 (Homo sapiens) (UniProt P25098). The test can be described thus: Binding affinity to wild-type human full length GRK2 (M1 to L689 residues) expressed in mammalian expression system assessed as residual binding level at 1 uM by Kinomescan method relative to control. The procedure, abridged: (§2)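 Single-concentration (1 μM) competition-binding screen run by KINOMEscan against a panel of 468 purified kinases and mutants. The read-out is the relative binding activity of the test compound to each kinase.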

For test [7], the target named is LIM domain kinase 1 (Homo sapiens) (UniProt P53667). The test can be described thus: Binding affinity to wild-type human full length LIMK1 (M1 to D647 residues) expressed in bacterial expression system assessed as residual binding level at 1 uM by Kinomescan method relative to control. The procedure, abridged: as §2
Test [8] concerns the target Dual specificity mitogen-activated protein kinase kinase 2 (Homo sapiens) (UniProt P36507). Kind of test: Binding affinity to wild-type human full length MEK2 (M1 to V400 residues) expressed in mammalian expression system assessed as residual binding level at 1 uM by Kinomescan method relative to control. The procedure, abridged:
as §1

The target in test [9] is Mitogen-activated protein kinase kinase kinase 11 (Homo sapiens) (UniProt Q16584). Kind of test: Binding affinity to wild-type human partial length MLK3 (I77 to W399 residues) expressed in bacterial expression system assessed as residual binding level at 1 uM by Kinomescan method relative to control.
Test [10] has as its target Mitogen-activated protein kinase 14 (Homo sapiens) (UniProt Q16539). The test can be described thus: Binding affinity to wild-type human full length p38-alpha (M1 to S360 residues) expressed in bacterial expression system assessed as residual binding level at 1 uM by Kinomescan method relative to control. The procedure, abridged:
as §1

In test [11] the test system is Phosphatidylinositol 4,5-bisphosphate 3-kinase catalytic subunit alpha isoform (Homo sapiens), P42336 [H1047L]. The test can be described thus: Binding affinity to human partial length PIK3CA H1047L mutant (R108 to N1068 residues) expressed in mammalian expression system assessed as residual binding level at 1 uM by Kinomescan method relative to control. The procedure, abridged:
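Kinome-wide single-concentration binding screen (KINOMEscan) at 1 μM against a panel of 468 purified kinases and mutants. Read-out is relative binding of each kinase compared with control. Selectivity across the panel was summarised as an S(10) score.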

Test [12] has as its target Serine/threonine-protein kinase pim-1 (Homo sapiens) (UniProt P11309). The test can be described thus: Binding affinity to wild-type human partial length PIM1 (A15 to K313 residues) expressed in bacterial expression system assessed as residual binding level at 1 uM by Kinomescan method relative to control.
In test [13] the target is Rho-associated protein kinase 1 (Homo sapiens) (UniProt Q13464). Kind of test: Binding affinity to wild-type human partial length ROCK1 (M1 to R415 residues) expressed in mammalian expression system assessed as residual binding level at 1 uM by Kinomescan method relative to control.
In test [14] the target is Serine/threonine-protein kinase Sgk3 (Homo sapiens) (UniProt Q96BR1). The test can be described thus: Binding affinity to wild-type human partial length SGK3 (M119 to L496 residues) expressed in mammalian expression system assessed as residual binding level at 1 uM by Kinomescan method relative to control. The procedure, abridged:
(§3)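 KINOMEscan competition binding against a panel of 468 purified kinases/mutants, compound tested at 1 μM; readout is relative binding activity versus control.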

Test [15] addresses NT-3 growth factor receptor (Homo sapiens) (UniProt Q16288). The test can be described thus: Binding affinity to wild-type human partial length TRKC (Q531 to G825 residues) expressed in mammalian expression system assessed as residual binding level at 1 uM by Kinomescan method relative to control. The procedure, abridged:
as §3

Test [16] addresses Serine/threonine-protein kinase WNK2 (Homo sapiens) (UniProt Q9Y3S1). Kind of test: Binding affinity to wild-type human partial length WNK2 (V47 to D482 residues) expressed in mammalian expression system assessed as residual binding level at 1 uM by Kinomescan method relative to control.
The target of test [17] is Tyrosine-protein kinase ZAP-70 (Homo sapiens) (UniProt P43403). The test can be described thus: Binding affinity to wild-type human partial length ZAP70 (D20 to G299 residues) expressed in mammalian expression system assessed as residual binding level at 1 uM by Kinomescan method relative to control.
The test system of a further test is EOL1. Kind of test: Antitumor activity against human EOL-1 cells engrafted in ip dosed NOD-SCID mouse assessed as increase in mouse survival administered 3 weeks post cell inoculation. In kind it is functional, organism-based. The procedure, abridged:
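Daily i.p. dosing started 3 weeks after inoculation at 7.5, 15 or 30 mg/kg/day. Mice monitored daily and euthanized when moribund or at hind-limb paralysis. Bone marrow cells, after red-cell lysis, stained with PE anti-HLA-ABC and counted by flow cytometry.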

Test [18] has as its target T1, Platelet-derived growth factor receptor alpha (Homo sapiens, UniProt P16234). The test can be described thus: Inhibition of PDGFRalpha autophosphorylation at Y849 residue in human EOL-1 cells up to 300 nM after 2 hrs by Western blot analysis. In kind it is cell-based. For orientation: A western blot detects proteins with antibodies after separation by electrophoresis.

Test [19] has as its target T1, Platelet-derived growth factor receptor alpha. The test can be described thus: Inhibition of PDGFRalpha in human EOL-1 cells assessed as decrease in ERK1/2 phosphorylation at T202/Y204 residues up to 300 nM after 2 hrs by Western blot analysis. In kind it is cell-based.
For the next test, the system named is NCI-H1703. Kind of test: Induction of apoptosis in human NCI-H1703 cells assessed as cleaved caspase3 expression level after 72 hrs in presence of PDGF-AA by Western blot analysis. In kind it is functional, cell-based. The procedure, abridged:
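Cells exposed to compound or DMSO for the stated periods, then lysed and immunoblotted for PARP and caspase-3 cleavage, with β-actin as loading control. NCI-H1703 stimulation used PDGF AA at 100 ng/mL.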

Test [20] deals with Vascular endothelial growth factor receptor 2 (Homo sapiens) (UniProt P35968).

With `Cc1ccc(NC(=O)c2ccc(CN(CCN(C)C)C(=O)c3cccnc3)cc2)cc1Nc1nccc(-c2cccnc2)n1`, the Activity came out at 69% in test [1]; 93% in [2]; 100% in [3]; 100% in test [4]; 100% in [5]; 100% in test [6]. Also, the Activity in test [7] is 100%; in test [8], 86%; in test [9], 100%; in test [10] it was 99%; in [11], 88%; in test [12] it was 98%. Besides, the Activity in [13] was 100%; in [14], 92%; in test [15], 89%; in test [16] it was 100%; in test [17], 100%; in the test on EOL1, “Dose-dependent effect”. Further, the inhibition entry in test [18] and in test [19] was “Active” in each case. For the same molecule, the result in the test with NCI-H1703 was Active. For the same molecule, the GI50 (as a rule, the concentration giving 50% growth inhibition) in test [20] was over 10 µM.

The record behind these values is ChEMBL document CHEMBL4229344 (Eur J Med Chem, 2018).
